Test results from ChEMBL document CHEMBL1131023, “Identification of a dihydropyridine as a potent alpha1a adrenoceptor-selective antagonist that inhibits phenylephrine-induced contraction of the human prostate” (J Med Chem, 1998).

Assays:
[1] = target: Voltage-gated L-type calcium channel (Rattus norvegicus, UniProt P22002+Q02485+P27732); assay: Binding affinity at the L-type [Ca2+] channel from rat brain homogenate by [3H]nitrendipine displacement.; type: tissue-based
[2] = target: T1, Alpha-1D adrenergic receptor (Homo sapiens, UniProt P25100); assay: Binding affinity determined by displacement of [3H]prazosin from alpha-1D adrenergic receptor
T1 sequence (P25100 whole entry): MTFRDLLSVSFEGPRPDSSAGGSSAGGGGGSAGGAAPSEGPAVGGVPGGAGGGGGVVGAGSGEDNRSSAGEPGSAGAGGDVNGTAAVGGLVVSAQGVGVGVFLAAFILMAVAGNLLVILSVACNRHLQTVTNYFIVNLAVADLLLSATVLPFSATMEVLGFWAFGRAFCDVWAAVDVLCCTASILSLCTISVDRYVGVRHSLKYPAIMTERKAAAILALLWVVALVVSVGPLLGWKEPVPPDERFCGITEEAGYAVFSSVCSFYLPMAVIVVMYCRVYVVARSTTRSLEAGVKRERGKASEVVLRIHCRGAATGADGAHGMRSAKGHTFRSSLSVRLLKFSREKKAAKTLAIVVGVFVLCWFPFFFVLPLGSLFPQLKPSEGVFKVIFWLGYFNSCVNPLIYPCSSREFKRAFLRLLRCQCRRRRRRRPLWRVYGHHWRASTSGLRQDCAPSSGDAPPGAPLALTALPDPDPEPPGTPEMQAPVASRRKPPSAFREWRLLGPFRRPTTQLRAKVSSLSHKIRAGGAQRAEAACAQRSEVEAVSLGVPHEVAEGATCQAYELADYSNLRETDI
How it was run: (§1)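 Radioligand displacement binding at the cloned receptor, incubated for 30 min.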

[3] = target: T2, Alpha-1A adrenergic receptor (Homo sapiens, UniProt P35348); assay: Binding affinity determined by displacement of [3H]prazosin from alpha-1A adrenergic receptor
T2 sequence (P35348 whole entry): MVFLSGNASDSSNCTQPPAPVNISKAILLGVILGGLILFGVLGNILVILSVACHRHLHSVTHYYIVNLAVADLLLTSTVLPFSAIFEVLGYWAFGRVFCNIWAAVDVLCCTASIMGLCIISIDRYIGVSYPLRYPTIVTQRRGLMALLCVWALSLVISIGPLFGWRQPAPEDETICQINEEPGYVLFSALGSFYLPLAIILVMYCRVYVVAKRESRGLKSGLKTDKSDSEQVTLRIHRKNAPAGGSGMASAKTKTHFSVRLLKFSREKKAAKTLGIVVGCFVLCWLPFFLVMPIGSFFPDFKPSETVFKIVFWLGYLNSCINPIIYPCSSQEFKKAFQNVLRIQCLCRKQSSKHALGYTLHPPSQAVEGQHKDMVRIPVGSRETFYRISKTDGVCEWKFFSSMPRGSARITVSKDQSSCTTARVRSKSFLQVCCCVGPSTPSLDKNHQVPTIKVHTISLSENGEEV

[4] = target: T3, Alpha-2B adrenergic receptor (Homo sapiens, UniProt P18089); assay: Binding affinity determined by displacement of [3H]rauwolscine from alpha-2B adrenergic receptor
T3 sequence (P18089 whole entry): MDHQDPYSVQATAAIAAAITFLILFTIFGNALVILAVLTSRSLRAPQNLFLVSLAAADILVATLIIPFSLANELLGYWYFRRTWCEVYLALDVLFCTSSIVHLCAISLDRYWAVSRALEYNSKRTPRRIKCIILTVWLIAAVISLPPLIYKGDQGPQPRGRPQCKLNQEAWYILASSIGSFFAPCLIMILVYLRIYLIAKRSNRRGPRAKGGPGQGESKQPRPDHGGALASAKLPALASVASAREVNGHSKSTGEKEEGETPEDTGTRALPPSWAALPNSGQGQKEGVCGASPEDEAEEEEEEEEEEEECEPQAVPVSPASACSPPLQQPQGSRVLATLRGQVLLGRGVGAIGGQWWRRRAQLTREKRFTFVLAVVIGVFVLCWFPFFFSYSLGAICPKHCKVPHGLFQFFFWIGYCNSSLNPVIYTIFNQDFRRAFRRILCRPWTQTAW

[5] = target: T4, Alpha-1B adrenergic receptor (Homo sapiens, UniProt P35368); assay: Binding affinity determined by displacement of [3H]prazosin from alpha-1B adrenergic receptor
T4 sequence (P35368 whole entry): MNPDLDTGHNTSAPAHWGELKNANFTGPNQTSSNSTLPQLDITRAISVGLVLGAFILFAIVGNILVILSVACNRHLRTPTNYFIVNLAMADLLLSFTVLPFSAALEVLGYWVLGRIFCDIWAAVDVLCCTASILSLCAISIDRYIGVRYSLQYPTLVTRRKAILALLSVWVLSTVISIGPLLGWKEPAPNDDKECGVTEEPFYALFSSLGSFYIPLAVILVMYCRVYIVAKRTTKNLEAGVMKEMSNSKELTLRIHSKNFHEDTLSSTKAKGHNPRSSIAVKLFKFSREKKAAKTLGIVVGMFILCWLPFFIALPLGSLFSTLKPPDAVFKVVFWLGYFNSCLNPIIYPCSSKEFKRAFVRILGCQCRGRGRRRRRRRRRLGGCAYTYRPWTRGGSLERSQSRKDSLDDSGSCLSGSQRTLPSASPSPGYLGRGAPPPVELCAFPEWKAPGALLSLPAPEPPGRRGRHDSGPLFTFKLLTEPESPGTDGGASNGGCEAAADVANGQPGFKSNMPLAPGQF

[6] = target: T5, Alpha-2A adrenergic receptor (Homo sapiens, UniProt P08913); assay: Binding affinity determined by displacement of [3H]rauwolscine from alpha-2A adrenergic receptor; how it was run: as §1
T5 sequence (P08913 whole entry): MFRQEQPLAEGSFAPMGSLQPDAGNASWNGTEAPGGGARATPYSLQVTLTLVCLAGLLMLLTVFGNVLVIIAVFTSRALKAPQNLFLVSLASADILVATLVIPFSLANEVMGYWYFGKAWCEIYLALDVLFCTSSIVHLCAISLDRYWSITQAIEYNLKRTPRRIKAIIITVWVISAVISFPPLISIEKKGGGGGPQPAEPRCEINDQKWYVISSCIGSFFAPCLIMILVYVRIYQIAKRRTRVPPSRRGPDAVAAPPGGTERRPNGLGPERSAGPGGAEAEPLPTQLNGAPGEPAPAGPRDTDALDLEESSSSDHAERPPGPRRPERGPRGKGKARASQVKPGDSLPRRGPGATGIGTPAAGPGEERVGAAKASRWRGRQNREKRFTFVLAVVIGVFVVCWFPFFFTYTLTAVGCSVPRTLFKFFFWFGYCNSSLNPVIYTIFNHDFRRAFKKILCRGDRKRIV

[7] = target: T6, Alpha-2C adrenergic receptor (Homo sapiens, UniProt P18825); assay: Binding affinity assayed by displacement of [3H]rauwolscine from human alpha-2C adrenergic receptor; how it was run: as §1
T6 sequence (P18825 whole entry): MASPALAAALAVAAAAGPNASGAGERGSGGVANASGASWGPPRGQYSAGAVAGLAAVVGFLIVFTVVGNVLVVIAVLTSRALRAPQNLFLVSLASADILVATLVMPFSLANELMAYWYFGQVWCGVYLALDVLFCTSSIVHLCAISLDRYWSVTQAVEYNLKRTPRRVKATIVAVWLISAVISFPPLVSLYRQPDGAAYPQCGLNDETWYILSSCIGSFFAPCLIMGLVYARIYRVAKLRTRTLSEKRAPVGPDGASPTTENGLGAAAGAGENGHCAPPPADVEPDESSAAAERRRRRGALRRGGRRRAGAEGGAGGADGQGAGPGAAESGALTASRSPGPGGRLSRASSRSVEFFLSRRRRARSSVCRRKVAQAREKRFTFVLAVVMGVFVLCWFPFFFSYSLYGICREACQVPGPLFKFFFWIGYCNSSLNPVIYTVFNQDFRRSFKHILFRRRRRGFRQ

Log Ki [1]	Ki [2]	Ki [3]	Ki [4]	Ki [5]	Ki [6]	Ki [7]	Structure (SMILES)
< -6	0.316 µM	0.00148 µM	0.575 µM	0.162 µM	0.631 µM	0.398 µM	CO/C(O)=C1\C(C)=NC(C)=C(C(=O)NCCCN2CCC(c3ccccc3)(c3ccccc3)CC2)C1c1ccc([N+](=O)[O-])c(OC)c1 (stereo unspecified)
	1.74 µM	0.316 µM	0.2 µM	0.977 µM	1.17 µM	0.776 µM	CC1=C(C(=O)O)C(c2ccc3c(c2)OCO3)C(C(=O)NCCCN2CCC(c3ccccc3)(c3ccccc3)CC2)=C(C)N1 (stereo unspecified)
< -6	0.447 µM	0.00178 µM	2.29 µM	0.123 µM	2.14 µM	1 µM	CO/C(O)=C1\C(C)=NC(C)=C(C(=O)NCCCN2CCC(c3ccccc3)(c3ccccc3)CC2)C1c1ccc(Cl)cc1 (stereo unspecified)
< -6	0.49 µM	0.00708 µM	1.51 µM	0.204 µM	2.19 µM	1.15 µM	CO/C(O)=C1\C(C)=NC(C)=C(C(=O)NCCCN2CCC(c3ccccc3)(c3ccccc3)CC2)C1c1ccc(OC)cc1 (stereo unspecified)
< -6	0.324 µM	0.00186 µM	1.26 µM	0.115 µM	0.912 µM	0.158 µM	CO/C(O)=C1\C(C)=NC(C)=C(C(=O)NCCCN2CCC(c3ccccc3)(c3ccccc3)CC2)C1c1ccc(Cl)c(Cl)c1 (stereo unspecified)
< -6	0.126 µM	0.000525 µM	0.0912 µM	0.0417 µM	0.11 µM	0.0479 µM	CO/C(O)=C1\C(C)=NC(C)=C(C(=O)NCCCN2CCC(c3ccccc3)CC2)C1c1ccc(Cl)c([N+](=O)[O-])c1 (stereo unspecified)
< -6	0.501 µM	0.0204 µM	0.49 µM	0.24 µM	0.676 µM	0.245 µM	CO/C(O)=C1\C(C)=NC(C)=C(C(=O)N(C)CCCN2CCC(c3ccccc3)(c3ccccc3)CC2)C1c1ccc([N+](=O)[O-])cc1 (stereo unspecified)
		0.0162 µM	0.575 µM	1.78 µM	2.09 µM	1.02 µM	CNC(=O)C1=C(C)NC(C)=C(C(=O)NCCCN2CCC(c3ccccc3)(c3ccccc3)CC2)C1c1ccc2c(c1)OCO2 (stereo unspecified)
< -6	0.38 µM	0.00182 µM	1.26 µM	0.151 µM	0.759 µM	0.871 µM	CO/C(O)=C1\C(C)=NC(C)=C(C(=O)NCCCN2CCC(c3ccccc3)(c3ccccc3)CC2)C1c1ccc(C#N)cc1 (stereo unspecified)
< -6	1.15 µM	0.00871 µM	0.513 µM	0.0776 µM	0.447 µM	0.245 µM	CO/C(O)=C1\C(C)=NC(C)=C(C(=O)NCCN2CCC(c3ccccc3)(c3ccccc3)CC2)C1c1ccc([N+](=O)[O-])cc1 (stereo unspecified)
-6.43	0.741 µM	0.0363 µM	0.891 µM	0.138 µM	1.58 µM	0.631 µM	CO/C(O)=C1\C(C)=NC(C)=C(C(=O)NCCCN2CCC(c3ccccc3)(c3ccccc3)CC2)C1c1ccc2ccccc2c1 (stereo unspecified)

Structure (SMILES)	Log Ki [1]	Ki [2]	Ki [3]	Ki [4]	Ki [5]	Ki [6]	Ki [7]
CNC(=O)C1=C(C)NC(C)=C(C(=O)NCCCN2CCC(c3ccccc3)(c3ccccc3)CC2)C1c1ccc([N+](=O)[O-])cc1 (stereo unspecified)	< -6	0.759 µM	0.00447 µM	0.933 µM	0.49 µM		
CC(C)C1=C(C(N)=O)C(c2ccc([N+](=O)[O-])cc2)C(C(=O)NCCCN2CCC(c3ccccc3)(c3ccccc3)CC2)=C(C(C)C)N1 (stereo unspecified)		0.347 µM	0.0537 µM				
CC1=C(C(=O)NCCCN2CCC(c3ccccc3)(c3ccccc3)CC2)C(c2ccc([N+](=O)[O-])cc2)C(C(=O)N(C)C)=C(C)N1 (stereo unspecified)	< -6						
CC1=C(C#N)C(c2ccc([N+](=O)[O-])cc2)C(C(=O)NCCCN2CCC(c3ccccc3)(c3ccccc3)CC2)=C(C)N1 (stereo unspecified)	< -6	0.437 µM	0.0562 µM	0.832 µM	0.166 µM	0.631 µM	0.479 µM
CC(=O)C1=C(C)NC(C)=C(C(=O)NCCCN2CCC(c3ccccc3)(c3ccccc3)CC2)C1c1ccc([N+](=O)[O-])cc1 (stereo unspecified)	< -6						
CCC1=C(C(N)=O)C(c2ccc([N+](=O)[O-])cc2)C(C(=O)NCCCN2CCC(c3ccccc3)(c3ccccc3)CC2)=C(CC)N1 (stereo unspecified)						0.355 µM	
CC1=C(C(N)=O)C(c2ccc([N+](=O)[O-])cc2)C(C(=O)NCCCN2CCC(c3ccccc3)(c3ccccc3)CC2)=C(C)N1 (single isomer, unassigned; (+))		0.398 µM		0.407 µM			
CC1=C(C(N)=O)C(c2ccc([N+](=O)[O-])cc2)C(C(=O)NCCCN2CCC(c3ccccc3)(c3ccccc3)CC2)=C(C)N1 (single isomer, unassigned; (-))		0.224 µM		0.282 µM			
CC1=C(C(N)=O)C(c2ccc([N+](=O)[O-])cc2)C(C(=O)NCCCN2CCC(c3ccccc3)(c3ccccc3)CC2)=C(C)N1 (stereo in doubt; 19)	< -6						
